Converted amounts (≈) assume the structure as drawn.
Experiments:
Format in all cases: functional
Pseudomonas aeruginosa [1] = assay: Ratio of gentamicin MIC to compound MIC for Pseudomonas aeruginosa FNSST 982
Aeromonas hydrophila [2] = assay: Antibacterial activity against Aeromonas hydrophila FNSST 014 after 18 to 24 hrs by two-fold broth microdilution assay
How it was run: (§1)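 CLSI two-fold broth microdilution was used. Compounds were dissolved in DMSO, brought to 10 mg/mL in medium, then serially diluted in Mueller Hinton broth over 400–0.09 µg/mL. Overnight MHB cultures were diluted to 10^6 CFU/mL, and 10 µL was added per well. Plates were incubated 18–24 h at 37 °C, then 0.2 mg/mL INT was added for 30 min at 37 °C. MIC was the lowest concentration with no visible growth or pink colour, triplicate.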

Pseudomonas aeruginosa [3] = assay: Antibacterial activity against Pseudomonas aeruginosa FNSST 982 after 18 to 24 hrs by two-fold broth microdilution assay; how it was run: as §1
Klebsiella pneumoniae [4] = assay: Antibacterial activity against Klebsiella pneumoniae FNSST 011 after 18 to 24 hrs by two-fold broth microdilution assay; how it was run: as §1
Escherichia coli [5] = assay: Antibacterial activity against Escherichia coli FNSST 982 after 18 to 24 hrs by two-fold broth microdilution assay; how it was run: as §1
Clostridium perfringens [6] = assay: Antibacterial activity against Clostridium perfringens FNSST 4999 after 18 to 24 hrs by two-fold broth microdilution assay
How it was run: (§2)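 CLSI two-fold broth microdilution. Compounds dissolved in DMSO, 10 mg/mL stock, serially diluted to 400–0.09 µg/mL in Mueller Hinton broth. Wells inoculated with 10^6 CFU/mL bacteria and incubated 18–24 h at 37 °C. 0.2 mg/mL INT added for 30 min. MIC taken as the lowest concentration with no visible growth or pink colour. Triplicate.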

Staphylococcus aureus [7] = assay: Antibacterial activity against Staphylococcus aureus ATCC 25923 after 18 to 24 hrs by two-fold broth microdilution assay; how it was run: as §1
Enterococcus faecalis [8] = assay: Antibacterial activity against Enterococcus faecalis ATCC 29212 after 18 to 24 hrs by two-fold broth microdilution assay; how it was run: as §1
Bacillus cereus [9] = assay: Antibacterial activity against Bacillus cereus ATCC 11778 after 18 to 24 hrs by two-fold broth microdilution assay; how it was run: as §1
Aspergillus fumigatus = assay: Antifungal activity against Aspergillus fumigatus FNSST 3833 assessed as diameter of zone of inhibition at 250 ug/disc after 72 hrs by disc diffusion method; settings: FNSST 3833, 72 h, read-out: DIZ
How it was run: (§3)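 Fungi were grown overnight at 30 °C in Sabouraud dextrose broth to 10^4 cfu/mL, and 100 µL was spread on Sabouraud dextrose agar. 6 mm discs carried 250 µg (25 µL of a 10 mg/mL stock in 96% ethanol), with ethanol as the negative control. Incubation was at 30 °C for 48 h (yeast) or 72 h (molds). Zone diameter was read including the disc, in triplicate, mean ± SE.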

Talaromyces funiculosus = assay: Antifungal activity against Penicillium funiculosum FNSST 3724 assessed as diameter of zone of inhibition at 250 ug/disc after 72 hrs by disc diffusion method; settings: FNSST 3724, 72 h, read-out: DIZ; how it was run: as §3
Aeromonas hydrophila [10] = assay: Antibacterial activity against Aeromonas hydrophila FNSST 014 assessed as diameter of zone of inhibition at 250 ug/disc after 24 hrs by disc diffusion method; settings: FNSST 014, 24 h, read-out: DIZ
How it was run: (§4)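 Bacteria were grown overnight at 37 °C in TSB to about 10^6 cfu/mL, and 100 µL was spread on Mueller Hinton agar. Sterile 6 mm discs were each loaded with 25 µL of a 10 mg/mL stock in 96% ethanol, giving 250 µg/disc. Ethanol served as the negative control. Plates were incubated 24 h at 37 °C. Inhibition zone diameter was measured including the disc, in triplicate, as mean ± SE.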

Pseudomonas aeruginosa [11] = assay: Antibacterial activity against Pseudomonas aeruginosa FNSST 982 assessed as diameter of zone of inhibition at 250 ug/disc after 24 hrs by disc diffusion method; settings: FNSST 982, 24 h, read-out: DIZ; how it was run: as §4
Klebsiella pneumoniae [12] = assay: Antibacterial activity against Klebsiella pneumoniae FNSST 011 assessed as diameter of zone of inhibition at 250 ug/disc after 24 hrs by disc diffusion method; settings: FNSST 011, 24 h, read-out: DIZ; how it was run: as §4
Escherichia coli [13] = assay: Antibacterial activity against Escherichia coli FNSST 982 assessed as diameter of zone of inhibition at 250 ug/disc after 24 hrs by disc diffusion method; settings: FNSST 982, 24 h, read-out: DIZ; how it was run: as §4
Clostridium perfringens [14] = assay: Antibacterial activity against Clostridium perfringens FNSST 4999 assessed as diameter of zone of inhibition at 250 ug/disc after 24 hrs by disc diffusion method; settings: FNSST 4999, 24 h, read-out: DIZ
How it was run: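 Disc diffusion per CLSI: 100 µL of 10^6 cfu/mL bacterial suspension spread on Mueller Hinton agar. 6 mm discs loaded with 25 µL of 10 mg/mL compound stock in 96% ethanol (250 µg/disc); ethanol as negative control. Incubated 24 h at 37 °C. Inhibition zone diameter measured in mm including the disc, triplicate, reported as mean ± SE.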

Staphylococcus aureus [15] = assay: Antibacterial activity against Staphylococcus aureus ATCC 25923 assessed as diameter of zone of inhibition at 250 ug/disc after 24 hrs by disc diffusion method; settings: ATCC 25923, 24 h, read-out: DIZ; how it was run: as §4
Enterococcus faecalis [16] = assay: Antibacterial activity against Enterococcus faecalis ATCC 29212 assessed as diameter of zone of inhibition at 250 ug/disc after 24 hrs by disc diffusion method; settings: ATCC 29212, 24 h, read-out: DIZ; how it was run: as §4
Bacillus cereus [17] = assay: Antibacterial activity against Bacillus cereus ATCC 11778 assessed as diameter of zone of inhibition at 250 ug/disc after 24 hrs by disc diffusion method; settings: ATCC 11778, 24 h, read-out: DIZ; how it was run: as §4
Candida albicans = assay: Antifungal activity against Candida albicans ATCC 10231 assessed as diameter of zone of inhibition at 250 ug/disc after 48 hrs by disc diffusion method; settings: ATCC 10231, 48 h, read-out: DIZ; how it was run: as §3
Pseudomonas aeruginosa [18] = assay: Antibacterial activity against GIM-1 expressing Pseudomonas aeruginosa isolate 197 after 18 to 24 hrs by two-fold broth microdilution assay; how it was run: as §1
Acinetobacter baumannii = assay: Antibacterial activity against SIM-1 expressing Acinetobacter baumannii isolate 170 after 18 to 24 hrs by two-fold broth microdilution assay; how it was run: as §2
Escherichia coli [19] = assay: Antibacterial activity against […] expressing Escherichia coli isolate 235 after 18 to 24 hrs by two-fold broth microdilution assay; how it was run: as §2
Escherichia coli [20] = assay: Antibacterial activity against TEM-1/SHV-12 expressing Escherichia coli isolate 237 after 18 to 24 hrs by two-fold broth microdilution assay; how it was run: as §2
Escherichia coli [21] = assay: Antibacterial activity against […] expressing Escherichia coli isolate 4024 after 18 to 24 hrs by two-fold broth microdilution assay; how it was run: as §2
Aeromonas caviae [22] = assay: Antibacterial activity against TEM-1/CTX-M-15 expressing Aeromonas caviae isolate 260 after 18 to 24 hrs by two-fold broth microdilution assay; how it was run: as §1
Aeromonas caviae [23] = assay: Antibacterial activity against […] expressing Aeromonas caviae isolate 258 after 18 to 24 hrs by two-fold broth microdilution assay; how it was run: as §1
Aeromonas hydrophila [24] = assay: Antibacterial activity against TEM-1/SHV-12 expressing Aeromonas hydrophila isolate 268 after 18 to 24 hrs by two-fold broth microdilution assay; how it was run: as §1
Kluyvera intermedia = assay: Antibacterial activity against TEM-1/SHV-12/[…] expressing Enterobacter intermedius isolate 243 after 18 to 24 hrs by two-fold broth microdilution assay; how it was run: as §1
Enterobacter cloacae [25] = assay: Antibacterial activity against CTX-15 expressing Enterobacter cloacae isolate 51 after 18 to 24 hrs by two-fold broth microdilution assay
Enterobacter cloacae [26] = assay: Antibacterial activity against TEM-1/CTX-M-15 expressing Enterobacter cloacae isolate 62 after 18 to 24 hrs by two-fold broth microdilution assay
Enterobacter cloacae [27] = assay: Antibacterial activity against TEM-1/SHV-12 expressing Enterobacter cloacae isolate 306 after 18 to 24 hrs by two-fold broth microdilution assay
Klebsiella pneumoniae [28] = assay: Antibacterial activity against TEM-1/SHV-12 expressing Klebsiella pneumoniae isolate 303 after 18 to 24 hrs by two-fold broth microdilution assay; how it was run: as §1
[29] = system: Stenotrophomonas maltophilia; assay: Antibacterial activity against […] expressing Stenotrophomonas maltophilia isolate 125 after 18 to 24 hrs by two-fold broth microdilution assay; how it was run: as §1
Escherichia coli [30] = assay: Ratio of gentamicin MIC to compound MIC for Escherichia coli FNSST 982

Row | Compound | MIC (Aeromonas hydrophila [2]) [µg/mL] | MIC (Pseudomonas aeruginosa [3]) [µg/mL] | MIC (Klebsiella pneumoniae [4]) [µg/mL] | MIC (Escherichia coli [5]) [µg/mL] | MIC (Clostridium perfringens [6]) [µg/mL] | MIC (Staphylococcus aureus [7]) [µg/mL] | MIC (Pseudomonas aeruginosa [18]) [µg/mL] | MIC (Acinetobacter baumannii) [µg/mL] | MIC (Escherichia coli [19]) [µg/mL] | MIC (Escherichia coli [20]) [µg/mL] | MIC (Escherichia coli [21]) [µg/mL] | MIC (Aeromonas caviae [22]) [µg/mL] | MIC (Aeromonas caviae [23]) [µg/mL] | MIC (Aeromonas hydrophila [24]) [µg/mL] | MIC (Kluyvera intermedia) [µg/mL] | MIC (Enterobacter cloacae [25]) [µg/mL] | MIC (Enterobacter cloacae [26]) [µg/mL] | MIC (Enterobacter cloacae [27]) [µg/mL] | MIC (Klebsiella pneumoniae [28]) [µg/mL] | MIC [29] [µg/mL] | also measured
1 | O/N=C/c1nccn1Cc1ccccc1 | 25 (≈ 124 µM) | 12.5 (≈ 62.1 µM) | 25 (≈ 124 µM) | 25 (≈ 124 µM) | 50 (≈ 248 µM) | 6.25 (≈ 31.1 µM) | – | – | – | – | – | – | – | – | – | – | – | – | – | – | Ratio (Pseudomonas aeruginosa [1]): 5; MIC (Enterococcus faecalis [8]): 6.25 µg/mL (≈ 31.1 µM); MIC (Bacillus cereus [9]): 6.25 µg/mL (≈ 31.1 µM); zone of inhibition at 250 µg/disc (Aspergillus fumigatus): 11.5 mm; zone of inhibition at 250 µg/disc (Talaromyces funiculosus): 17.6 mm; zone of inhibition at 250 µg/disc (Aeromonas hydrophila [10]): 10.1 mm; zone of inhibition at 250 µg/disc (Pseudomonas aeruginosa [11]): 17.9 mm; zone of inhibition at 250 µg/disc (Klebsiella pneumoniae [12]): 15.8 mm; zone of inhibition at 250 µg/disc (Escherichia coli [13]): 17.3 mm; zone of inhibition at 250 µg/disc (Clostridium perfringens [14]): 15.9 mm; zone of inhibition at 250 µg/disc (Staphylococcus aureus [15]): 10.8 mm; zone of inhibition at 250 µg/disc (Enterococcus faecalis [16]): 14.9 mm; zone of inhibition at 250 µg/disc (Bacillus cereus [17]): 17.5 mm; zone of inhibition at 250 µg/disc (Candida albicans): 17.2 mm
2 | CN(C)[C@@H]1C(O)=C(C(N)=O)C(=O)[C@@]2(O)C(O)=C3C(=O)c4c(O)cccc4[C@@](C)(O)[C@H]3C[C@@H]12 [TETRACYCLINE] | – | – | – | – | – | – | > 8 | 64 (≈ 144 µM) | 32 (≈ 72 µM) | 128 (≈ 288 µM) | 16 (≈ 36 µM) | 128 (≈ 288 µM) | 64 (≈ 144 µM) | 8 (≈ 18 µM) | 16 (≈ 36 µM) | 64 (≈ 144 µM) | 16 (≈ 36 µM) | 16 (≈ 36 µM) | 256 (≈ 576 µM) | 128 (≈ 288 µM) | –
3 | O/N=C/c1n(Cc2ccccc2)cc[n+]1-c1ccccc1.[Br-] | 25 | 25 | 31.2 | 3.12 | 25 | 12.5 | – | – | – | – | – | – | – | – | – | – | – | – | – | – | Ratio (Escherichia coli [30]): 10; MIC (Enterococcus faecalis [8]): 25 µg/mL; MIC (Bacillus cereus [9]): 25 µg/mL; zone of inhibition at 250 µg/disc (Aspergillus fumigatus): 20.8 mm; zone of inhibition at 250 µg/disc (Talaromyces funiculosus): 17.4 mm; zone of inhibition at 250 µg/disc (Aeromonas hydrophila [10]): 15.3 mm; zone of inhibition at 250 µg/disc (Pseudomonas aeruginosa [11]): 14.9 mm; zone of inhibition at 250 µg/disc (Klebsiella pneumoniae [12]): 15.5 mm; zone of inhibition at 250 µg/disc (Escherichia coli [13]): 12.3 mm; zone of inhibition at 250 µg/disc (Clostridium perfringens [14]): 16.6 mm; zone of inhibition at 250 µg/disc (Staphylococcus aureus [15]): 12.5 mm; zone of inhibition at 250 µg/disc (Enterococcus faecalis [16]): 13.3 mm; zone of inhibition at 250 µg/disc (Bacillus cereus [17]): 15 mm; zone of inhibition at 250 µg/disc (Candida albicans): 18.1 mm
4 | CC(C)(O/N=C(\C(=O)N[C@@H]1C(=O)N2C(C(=O)[O-])=C(C[n+]3ccccc3)CS[C@H]12)c1csc(N)n1)C(=O)O [CEFTAZIDIME] | – | – | – | – | – | – | 256 (≈ 468 µM) | > 256 | 64 (≈ 117 µM) | 8 (≈ 14.6 µM) | 16 (≈ 29.3 µM) | 128 (≈ 234 µM) | 4 (≈ 7.32 µM) | 64 (≈ 117 µM) | 8 (≈ 14.6 µM) | 16 (≈ 29.3 µM) | > 256 | > 256 | 128 (≈ 234 µM) | 128 (≈ 234 µM) | –
5 | C[C@@H](O)[C@H]1C(=O)N2C(C(=O)O)=C(S[C@@H]3CN[C@H](C(=O)N(C)C)C3)[C@H](C)[C@H]12 [MEROPENEM] | – | – | – | – | – | – | > 8 | 16 (≈ 41.7 µM) | 0.12 (≈ 0.313 µM) | 1 (≈ 2.61 µM) | 0.12 (≈ 0.313 µM) | 1 (≈ 2.61 µM) | 0.125 (≈ 0.326 µM) | 0.06 (≈ 0.156 µM) | 0.12 (≈ 0.313 µM) | 0.25 (≈ 0.652 µM) | 0.5 (≈ 1.3 µM) | 0.25 (≈ 0.652 µM) | 0.12 (≈ 0.313 µM) | 128 (≈ 334 µM) | –

— ChEMBL document CHEMBL3091449, “Synthesis and antimicrobial profile of N-substituted imidazolium oximes and their monoquaternary salts against multidrug resistant bacteria” (2013)
